Measurements from different studies.
Protocols differ between the studies behind these lines.
Target: Serine/threonine-protein kinase PRP4 homolog (PRPF4B, Homo sapiens, UniProt Q13523)

`CN(C)c1nccc(-c2cnn3ncccc23)n1` has a remaining binding of 86% (binding; 1 µM).
The remaining binding of `CS(=O)(=O)N1CCCC(NC(=O)[C@H](CCC2CCCCC2)NC(=O)c2ccc(CNc3ncnc4c3nnn4-c3ccccc3)cc2)C1` (stereo partly shown) is reported as 60% (cell-free assay, competition with immobilised ligand; 0.1 µM).
For `c1cnn2ncc(-c3ccnc(N4CCC45COC5)n3)c2c1`, the remaining binding was 84% (binding; 1 µM).
`O=c1nc(-c2ccccn2)sc2ccccc12` has a remaining binding of 71% (binding, competition with immobilised ligand; 1 µM).
For `Cc1cnn2ncc(-c3ccnc(N(C)C)n3)c2c1`, the remaining binding was 94% (binding; 1 µM).
For `CNC(=O)[C@@H]1CC[C@@H](n2c(-c3ccc4cnccc4c3)nc3ccc(C(=O)NCc4cccc(C(N)=O)c4)cc32)C1`, the remaining binding was 100% (binding, competition with immobilised ligand; 1 µM).
With `O=C(NCCCN1CCOCC1)c1ccc(Nc2ncc(Cl)c(-c3ccc(Cl)s3)n2)cc1` the remaining binding was 22% (binding, competition with immobilised ligand; 1 µM).
`CN1CCN(c2cnc3c(C4CCN(C(=O)c5ccc(OC(F)(F)F)cc5N)CC4)ncnc3c2)CC1` gave a remaining binding of 100% (cell-free assay, competition with immobilised ligand; 1 µM).
`COc1ccnn2ncc(-c3ccnc(N(C)C)n3)c12` has a remaining binding of 69% (binding; 1 µM).
For `O=C(NCCCN1CCOCC1)c1ccc(Nc2nccc(-c3cc4ccccc4s3)n2)cc1`, the remaining binding was 6.8% (binding, competition with immobilised ligand; 1 µM).
The remaining binding of `Nc1ncc2c(n1)-c1c([nH]c3ccc(C#CC4CC4)cc13)CCCC2` is reported as 80% (binding, competition with immobilised ligand; 1 µM).
`O=C(NCCCC1CCCCC1)c1ccc(CNC(=O)c2cnn(-c3ccccc3)c2C(F)(F)F)cc1` gave a remaining binding of 100% (cell-free assay, competition with immobilised ligand; 0.1 µM).
`FC(F)(F)Oc1cccc(-c2cnc3ccc(-c4ccncc4)nn23)c1` gave a remaining binding of 71% (cell-free assay, competition with immobilised ligand; 5 µM).
The remaining binding of `Cc1noc([C@H]2C[C@@H](c3ccc(C(F)(F)F)cc3)CN(C(=O)N3CCS(=O)(=O)C3)C2)n1` is reported as 72% (cell-free assay, competition with immobilised ligand; 1 µM).
With `Cc1cnc(Nc2ccc(C(=O)N3CCC(N4CCCC4)CC3)cc2)nc1-c1cc2ccccc2s1` the remaining binding was 5.2% (binding, competition with immobilised ligand; 1 µM).
`C=CC(=O)N1CCC(C(=O)NCC(=O)N2CCN(c3nc(-c4cnc(N)nc4C(F)F)nc(N4CCOCC4)n3)CC2)CC1` gave a remaining binding of 100% (binding, competition with immobilised ligand; 1 µM).
The remaining binding of `C[C@@H]1CN(c2cc(-c3n[nH]c4ccc(OC5(C)CC5)cc34)ncn2)C[C@H](C)O1` is reported as 83% (cell-free assay, competition with immobilised ligand; 0.1 µM).
`C[C@@H]1CCN(c2nccc(-c3cnn4ncccc34)n2)C1` gave a remaining binding of 64% (binding; 1 µM).
`COc1cnc(Nc2cccc(S(N)(=O)=O)c2)nc1N1CCN(c2ccccc2)C(=O)C1` has a remaining binding of 100% (binding, competition with immobilised ligand; 1 µM).
`N[C@H]1CCN(c2nccc(-c3cnn4ncccc34)n2)C1` has a remaining binding of 82% (binding; 1 µM).
With `Cc1nccc(COC(=O)N2C[C@@H]3[C@@H](CNC(=O)c4ccc5[nH]nnc5c4)[C@@H]3C2)n1` the remaining binding was 95% (cell-free assay, competition with immobilised ligand; 1 µM).
For `O=C(NCC1CCOCC1)c1n[nH]cc1NC(=O)c1c(F)cccc1F`, the remaining binding was 100% (binding, competition with immobilised ligand; 1 µM).
